Measured values reported in ChEMBL document CHEMBL1138119, “Extremely potent orally active benzo[g]quinoline analogue of the dopaminergic prodrug: 1-propyl-trans-2,3,4,4a,5,7,8,9,10,10a-decahydro-1H-benzo-[g]quinolin-6-one [corrected]” (2006).
Activity calls are given as the source filed them. The rule behind the calls is not given here.

Legend:
[1] = target: D(1A) dopamine receptor (Rattus norvegicus) (UniProt P18901); experiment: Displacement of [3H]SCH-23390 from dopamine D1 receptor in rat corpus striatum membrane at 100nM; assay type: cell membranes
D(1A) dopamine receptor (Rattus norvegicus), sequence (P18901 whole entry): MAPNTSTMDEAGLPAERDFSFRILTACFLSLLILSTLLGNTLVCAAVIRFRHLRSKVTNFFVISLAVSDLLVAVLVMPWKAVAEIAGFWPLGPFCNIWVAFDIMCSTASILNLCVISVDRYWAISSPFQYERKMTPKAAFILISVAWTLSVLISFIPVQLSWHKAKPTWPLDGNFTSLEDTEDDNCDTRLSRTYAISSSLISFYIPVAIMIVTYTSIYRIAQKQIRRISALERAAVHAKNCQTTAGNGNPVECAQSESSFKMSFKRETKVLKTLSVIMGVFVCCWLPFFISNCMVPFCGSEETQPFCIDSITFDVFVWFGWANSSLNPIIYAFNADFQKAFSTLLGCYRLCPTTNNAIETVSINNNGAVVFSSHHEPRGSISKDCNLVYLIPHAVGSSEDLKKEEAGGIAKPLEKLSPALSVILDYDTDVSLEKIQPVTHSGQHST

[2] = target: T1, D(4) dopamine receptor (Homo sapiens) (UniProt P21917); experiment: Displacement of [3H]nemonapride from human dopamine D4 receptor at 50nM
T1 sequence (whole entry): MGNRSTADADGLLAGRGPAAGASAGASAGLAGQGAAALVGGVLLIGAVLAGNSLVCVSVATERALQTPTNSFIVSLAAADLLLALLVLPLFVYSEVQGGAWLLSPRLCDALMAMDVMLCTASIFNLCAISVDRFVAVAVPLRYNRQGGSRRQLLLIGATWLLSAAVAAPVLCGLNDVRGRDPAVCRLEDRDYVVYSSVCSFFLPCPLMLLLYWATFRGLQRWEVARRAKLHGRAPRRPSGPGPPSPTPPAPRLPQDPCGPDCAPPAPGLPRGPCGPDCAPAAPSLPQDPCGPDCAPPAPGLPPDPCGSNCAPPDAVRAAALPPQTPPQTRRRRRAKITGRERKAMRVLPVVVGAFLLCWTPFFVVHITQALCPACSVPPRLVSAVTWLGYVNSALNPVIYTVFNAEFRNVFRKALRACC
Procedure, shortened: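 Inhibition of [3H]nemonapride binding (0.50 nM; Kd 0.20 nM) to cloned human D4 receptors, in vitro. Displacement was measured at a single fixed test concentration.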

[3] = target: D(2) dopamine receptor (Rattus norvegicus) (UniProt P61169); experiment: Displacement of [3H]spiperone from dopamine D2 receptor in rat corpus striatum membrane at 100nM; assay type: cell membranes
D(2) dopamine receptor (Rattus norvegicus), sequence (P61169 whole entry): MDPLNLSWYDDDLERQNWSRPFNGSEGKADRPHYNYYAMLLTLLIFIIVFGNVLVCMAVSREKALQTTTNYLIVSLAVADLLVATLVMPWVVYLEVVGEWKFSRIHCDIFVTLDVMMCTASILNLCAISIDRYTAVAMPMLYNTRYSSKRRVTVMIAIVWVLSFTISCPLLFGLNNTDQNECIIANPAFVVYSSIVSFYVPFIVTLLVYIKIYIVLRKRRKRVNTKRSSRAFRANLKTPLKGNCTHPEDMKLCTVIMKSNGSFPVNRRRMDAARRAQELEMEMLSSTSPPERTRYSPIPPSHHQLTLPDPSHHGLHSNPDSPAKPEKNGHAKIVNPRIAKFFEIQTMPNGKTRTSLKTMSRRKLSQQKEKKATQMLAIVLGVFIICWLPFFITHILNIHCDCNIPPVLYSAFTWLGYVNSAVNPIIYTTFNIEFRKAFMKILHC
Procedure, shortened: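 Inhibition of [3H]spiperone binding (0.50 nM; Kd 0.20 nM) to dopamine receptors in rat corpus striatum membranes, in vitro. Displacement was measured at a single fixed test concentration.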

[4] = target: D(3) dopamine receptor (Homo sapiens) (UniProt P35462); experiment: Displacement of [3H]spiperone from human dopamine D3 receptor expressed in CHO cells at 50nM; assay type: cell-based
D(3) dopamine receptor (Homo sapiens), sequence (P35462 whole entry): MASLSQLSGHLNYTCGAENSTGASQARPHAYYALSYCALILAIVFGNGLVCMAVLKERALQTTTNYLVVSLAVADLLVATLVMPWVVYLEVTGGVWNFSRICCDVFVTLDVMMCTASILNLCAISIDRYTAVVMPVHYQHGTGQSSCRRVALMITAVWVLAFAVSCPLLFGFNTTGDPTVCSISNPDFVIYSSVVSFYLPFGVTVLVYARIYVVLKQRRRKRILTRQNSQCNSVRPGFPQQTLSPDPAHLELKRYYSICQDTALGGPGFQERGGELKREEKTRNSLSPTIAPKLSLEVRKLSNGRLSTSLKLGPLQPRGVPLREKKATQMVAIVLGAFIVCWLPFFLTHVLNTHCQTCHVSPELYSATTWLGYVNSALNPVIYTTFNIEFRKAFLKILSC
Procedure, shortened: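 CHO membranes with cloned human D3 (26 µg protein) in 25 mM Tris-HCl pH 7.4, 6.0 mM MgCl2, 1.0 mM EDTA. […] Incubated 60 min at 25 °C, filtered on PEI-treated GF/C, and counted by scintillation. Measured at a single test concentration.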

Rattus norvegicus [5] = experiment: Decrease in striatal dopamine levels in rat at 3 nmol/kg, sc; assay type: functional; set-up: scale not given: the % may be the effect or the level left
Procedure, shortened: (§1)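 Striatal microdialysis in freely moving rats, done by a previously described procedure. Doses were given sc or po. Dopamine levels are expressed relative to basal dopamine levels, as mean (SEM) from four rats.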

Rattus norvegicus [6] = experiment: Decrease in striatal dopamine levels in rat at 1 nmol/kg, sc; assay type: functional; set-up: scale not given: the % may be the effect or the level left; procedure, shortened: as §1
Rattus norvegicus [7] = experiment: Decrease in striatal dopamine levels in rat at 10 nmol/kg, sc; assay type: functional; set-up: scale not given: the % may be the effect or the level left; procedure, shortened: as §1
Rattus norvegicus [8] = experiment: Decrease in striatal dopamine levels in rat at 3 nmol/kg, po; assay type: functional; set-up: scale not given: the % may be the effect or the level left; procedure, shortened: as §1
Rattus norvegicus [9] = experiment: Decrease in striatal dopamine levels in rat at 10 nmol/kg, po; assay type: functional; set-up: scale not given: the % may be the effect or the level left; procedure, shortened: as §1
Rattus norvegicus [10] = experiment: Effect on striatal dopamine release in rat at 1umol/kg, sc; assay type: functional, organism-based; procedure, shortened: as §1

Compound	Activity [1] [%]	Activity [2] [%]	Activity [3] [%]	Activity [4] [%]	Activity (Rattus norvegicus [5]) [%]	Activity (Rattus norvegicus [6]) [%]	Activity (Rattus norvegicus [7]) [%]	Activity (Rattus norvegicus [8]) [%]	Activity (Rattus norvegicus [9]) [%]	Activity (Rattus norvegicus [10])
CCCN1CCCC2CC3=C(CCCC3=O)CC21 (single isomer, unassigned; (-)) [listing 1 of 2 here]	-1	-4	15	23	–	–	–	–	–	–
CCCN1CCCC2CC3=C(CCCC3=O)CC21 (single isomer, unassigned; (-)) [listing 2 of 2 here]	–	–	–	–	20	20	20	45	60	–
CCCN1CCCC2CC3=C(CCCC3=O)CC21 (single isomer, unassigned; (+))	7	-19	3	28	–	–	–	–	–	inactive
